According to publication PMC7199890 (European journal of medicinal chemistry, 2019):
Values joined by “and” are separate entries in the source; they are usually repeats but may differ in a detail not shown here. Identical values can stand only once. Counter-ions that a name gives are not always drawn.

Tests used:
Test in all cases: Radioligand binding
hA2AAR = hA2AAR (Homo sapiens, UniProt P29274); conditions: selectivity ratio of Ki values
hA3AR = target: T1, hA3AR (Homo sapiens, UniProt P0DMS8); conditions: selectivity ratio of Ki values
T1 sequence (P0DMS8 1-318): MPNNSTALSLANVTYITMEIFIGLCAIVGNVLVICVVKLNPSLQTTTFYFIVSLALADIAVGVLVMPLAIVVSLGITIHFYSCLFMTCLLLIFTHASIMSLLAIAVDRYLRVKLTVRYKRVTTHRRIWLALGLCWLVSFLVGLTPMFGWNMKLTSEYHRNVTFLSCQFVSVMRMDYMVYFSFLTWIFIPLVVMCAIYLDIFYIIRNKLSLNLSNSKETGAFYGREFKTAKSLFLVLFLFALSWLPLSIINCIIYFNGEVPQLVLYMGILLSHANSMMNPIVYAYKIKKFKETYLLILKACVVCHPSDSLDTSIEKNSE
Procedure, shortened: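 Displacement of [125I]AB-MECA binding on membranes from CHO cells expressing recombinant hA3AR. […] ADA (3 units/mL) was present during membrane preparation, a 30 min 30 °C preincubation and radioligand incubation. DMSO was ≤2% final. At least six competitor concentrations spanning 3 log units were used. Incubations ended by GF/B filtration and three rinses.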

hA1AR = target: T2, hA1AR (Homo sapiens, UniProt P30542); conditions: read-out: hA1 % of inhibition
T2 sequence (P30542 1-326): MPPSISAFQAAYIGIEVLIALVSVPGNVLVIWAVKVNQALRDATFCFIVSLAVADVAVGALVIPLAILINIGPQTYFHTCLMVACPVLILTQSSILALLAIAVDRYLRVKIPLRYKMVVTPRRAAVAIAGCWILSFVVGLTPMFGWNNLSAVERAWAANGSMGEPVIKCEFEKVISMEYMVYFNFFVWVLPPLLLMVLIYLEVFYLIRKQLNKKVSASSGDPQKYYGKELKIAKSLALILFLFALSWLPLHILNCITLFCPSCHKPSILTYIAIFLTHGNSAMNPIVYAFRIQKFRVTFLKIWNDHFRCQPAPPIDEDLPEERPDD
Procedure, shortened: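 Membranes came from CHO cells expressing recombinant hA1AR, labelled with [3H]R-PIA. ADA (3 units/mL) was present during membrane preparation, a 30 min 30 °C preincubation and radioligand incubation. Test compound was dissolved in DMSO and diluted in buffer, DMSO ≤2% final. Incubations ended by GF/B filtration and three buffer rinses. The read-out is % inhibition of specific binding at a single concentration.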

Chain of hA2AAR (P29274 whole entry): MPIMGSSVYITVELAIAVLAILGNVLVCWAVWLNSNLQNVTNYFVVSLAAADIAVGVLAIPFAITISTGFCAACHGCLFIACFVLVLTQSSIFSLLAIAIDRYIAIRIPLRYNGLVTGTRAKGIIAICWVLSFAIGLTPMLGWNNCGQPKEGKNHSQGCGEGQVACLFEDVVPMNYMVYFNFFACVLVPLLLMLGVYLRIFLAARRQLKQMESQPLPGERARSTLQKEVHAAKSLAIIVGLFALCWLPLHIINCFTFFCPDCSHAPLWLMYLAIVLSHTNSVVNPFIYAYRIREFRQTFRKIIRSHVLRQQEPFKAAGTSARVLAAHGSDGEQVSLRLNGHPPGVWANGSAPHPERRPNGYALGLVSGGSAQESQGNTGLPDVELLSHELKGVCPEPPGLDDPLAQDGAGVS

| SMILES | hA1/hA2A (hA2AAR) | hA1/hA3 (hA3AR) | hA2A/hA3 (hA3AR) | inhibition at 10 µM (hA1AR) |
| --- | --- | --- | --- | --- |
| Cn1cc2c(nc(NC(=O)Nc3ccc(CC(=O)O)cc3)n3nc(-c4ccco4)nc23)n1 [Compound 3, 2-(4-(3-(2-(furan-2-yl)-8-methyl-8H-pyrazolo [4,3-e] [1,2,4]triazolo[1,5-c]pyrimidin-5-yl)ureido)phenyl)acetic acid] | >10 |  |  |  |
| Cn1cc2c(nc(NC(=O)Nc3ccc(CC(=O)NCCCNC(=O)OC(C)(C)C)cc3)n3nc(-c4ccco4)nc23)n1 [Compound 4, tert-Butyl (3-(2-(4-(3-(2-(furan-2-yl)-8-methyl-8H-pyrazolo [4,3-e][1,2,4]triazolo[1,5-c]pyrimidin-5-yl)ureido)phenyl)acetamido)propyl)carbamate] | >66 | >3636 | 54.5 |  |
| Cn1cc2c(nc(NC(=O)Nc3ccc(CC(=O)NCCCCNC(=O)OC(C)(C)C)cc3)n3nc(-c4ccco4)nc23)n1 [Compound 5, tert-Butyl (4-(2-(4-(3-(2-(furan-2-yl)-8-methyl-8H-pyrazolo [4,3-e][1,2,4]triazolo[1,5-c]pyrimidin-5-yl)ureido)phenyl)acetamido)butyl)carbamate] | >33 | >2890 | 88 |  |
| Cn1cc2c(nc(NC(=O)Nc3ccc(CC(=O)NCCCCCNC(=O)OC(C)(C)C)cc3)n3nc(-c4ccco4)nc23)n1 [Compound 6, tert-Butyl (5-(2-(4-(3-(2-(furan-2-yl)-8-methyl-8H-pyrazolo [4,3-e][1,2,4]triazolo[1,5-c]pyrimidin-5-yl)ureido)phenyl)acetamido)pentyl)carbamate] | >26.5 | >2237 | 84.1 |  |
| Cn1cc2c(nc(NC(=O)Nc3ccc(CC(=O)NCCOCCOCCNC(=O)OC(C)(C)C)cc3)n3nc(-c4ccco4)nc23)n1 [Compound 7, tert-Butyl (2-(2-(2-(2-(4-(3-(2-(furan-2-yl)-8-methyl-8H-pyrazolo[4,3-e][1,2,4]triazolo[1,5-c]pyrimidin-5-yl)ureido)phenyl)acetamido)ethoxy)ethoxy)ethyl)carbamate] | >22 | >133.6 | 6.1 |  |
| Cn1cc2c(nc(NC(=O)Nc3ccc(CC(=O)NCCCOCCOCCOCCCNC(=O)OC(C)(C)C)cc3)n3nc(-c4ccco4)nc23)n1 [Compound 8, tert-Butyl (1-(4-(3-(2-(furan-2-yl)-8-methyl-8H-pyrazolo [4,3-e][1,2,4]triazolo[1,5-c]pyrimidin-5-yl)ureido)phenyl)-2-oxo-7,10,13-trioxa-3-azahexadecan-16-yl)carbamate] | >30.5 | >121.3 | 3.9 |  |
| Cn1cc2c(nc(NC(=O)Nc3ccc(CC(=O)NCCCN)cc3)n3nc(-c4ccco4)nc23)n1 [Compound 9, N-(3-aminopropyl)-2-(4-(3-(2-(furan-2-yl)-8-methyl-8H-pyrazolo[4,3-e][1,2,4]triazolo[1,5-c]pyrimidin-5-yl)ureido)phenyl) acetamide trifluoroacetate salt] | >57 | >1240 | 21.7 |  |
| Cn1cc2c(nc(NC(=O)Nc3ccc(CC(=O)NCCCCN)cc3)n3nc(-c4ccco4)nc23)n1 [Compound 10, N-(4-aminobutyl)-2-(4-(3-(2-(furan-2-yl)-8-methyl-8H-pyrazolo[4,3-e][1,2,4]triazolo[1,5-c]pyrimidin-5-yl)ureido)phenyl) acetamide trifluoroacetate salt] | >58 | >1666 | 28.6 |  |
| Cn1cc2c(nc(NC(=O)Nc3ccc(CC(=O)NCCCCCN)cc3)n3nc(-c4ccco4)nc23)n1 [Compound 11, N-(5-aminopentyl)-2-(4-(3-(2-(furan-2-yl)-8-methyl-8H-pyrazolo[4,3-e][1,2,4]triazolo[1,5-c]pyrimidin-5-yl)ureido)phenyl) acetamide trifluoroacetate salt] | >49 | >3759 | 76.3 |  |
| Cn1cc2c(nc(NC(=O)Nc3ccc(CC(=O)NCCOCCOCCN)cc3)n3nc(-c4ccco4)nc23)n1.O=C(O)C(F)(F)F [Compound 12, 2-(2-(2-(2-(4-(3-(2-(furan-2-yl)-8-methyl-8H-pyrazolo[4,3-e][1,2,4]triazolo[1,5-c]pyrimidin-5-yl)ureido)phenyl)acetamido)ethoxy)ethoxy)ethanamine trifluoroacetate salt] | >37.4 | >520 | 14 |  |
| Cn1cc2c(nc(NC(=O)Nc3ccc(CC(=O)NCCCOCCOCCOCCCN)cc3)n3nc(-c4ccco4)nc23)n1.O=C(O)C(F)(F)F [Compound 13, N-(3-(2-(2-(3-aminopropoxy)ethoxy)ethoxy)propyl)-2-(4-(3-(2-(furan-2-yl)-8-methyl-8H-pyrazolo[4,3-e][1,2,4]triazolo[1,5-c]pyrimidin-5-yl)ureido)phenyl)acetamide trifluoroacetate salt] | >30 | >970 | 30.3 |  |
| Cn1cc2c(nc(NC(=O)Nc3ccc(CC(=O)NCCCNC(=S)Nc4ccc(-c5c6ccc(=O)cc-6oc6cc(O)ccc56)c(C(=O)O)c4)cc3)n3nc(-c4ccco4)nc23)n1 [Compound 14, 5-(3-(3-(2-(4-(3-(2-(furan-2-yl)-8-methyl-8H-pyrazolo[4,3-e][1,2,4]triazolo[1,5-c]pyrimidin-5-yl)ureido)phenyl)acetamido)propyl)thioureido)-2-(6-hydroxy-3-oxo-3H-xanthen-9-yl)benzoate] | >96 | >96 | 1 | 27% |
| Cn1cc2c(nc(NC(=O)Nc3ccc(CC(=O)NCCCCNC(=S)Nc4ccc(-c5c6ccc(=O)cc-6oc6cc(O)ccc56)c(C(=O)O)c4)cc3)n3nc(-c4ccco4)nc23)n1 [Compound 15, 5-(3-(4-(2-(4-(3-(2-(furan-2-yl)-8-methyl-8H-pyrazolo[4,3-e][1,2,4]triazolo[1,5-c]pyrimidin-5-yl)ureido)phenyl)acetamido)butyl)thioureido)-2-(6-hydroxy-3-oxo-3H-xanthen-9-yl)benzoate] | >129 |  | 0.82 | 28% |
| C#CCCC(=O)Nc1nc2nn(C)cc2c2nc(-c3ccco3)nn12 [Compound 19, N-(2-(furan-2-yl)-8-methyl-8H-pyrazolo[4,3-e][1,2,4]triazolo[1,5-c]pyrimidin-5-yl)pent-4-ynamide] |  | >909 | 16.5 | 55% |
| C#CCCCC(=O)Nc1nc2nn(C)cc2c2nc(-c3ccco3)nn12 [Compound 20, N-(2-(furan-2-yl)-8-methyl-8H-pyrazolo[4,3-e][1,2,4]triazolo[1,5-c]pyrimidin-5-yl)hex-5-ynamide] |  |  | 48.4 |  |
| C#CCCCCC(=O)Nc1nc2nn(C)cc2c2nc(-c3ccco3)nn12 [Compound 21, N-(2-(furan-2-yl)-8-methyl-8H-pyrazolo[4,3-e][1,2,4]triazolo[1,5-c]pyrimidin-5-yl)hept-6-ynamide] | 5.9 | 122 and 122.7 | 20.7 |  |
| C#CCCCCCC(=O)Nc1nc2nn(C)cc2c2nc(-c3ccco3)nn12 [Compound 22, N-(2-(furan-2-yl)-8-methyl-8H-pyrazolo[4,3-e][1,2,4]triazolo[1,5-c]pyrimidin-5-yl)oct-7-ynamide] | >20.7 | >781 | 37.6 |  |
